Experimental data published in ChEMBL document CHEMBL1122166, “Beta-adrenergic blocking agents. 22. 1-Phenoxy-3-[[(substituted-amido) alkyl]amino]-2-propanols” (J Med Chem, 1982).

Tests used:
[1] = target: T1, Adrenergic receptor beta (Homo sapiens) (UniProt P08588+P07550+P13945); assay: In vivo beta adrenergic receptor blocking potency was determined by inhibition of depressor response produced by isoproterenol (0.2 mg/kg iv) in cat preparation; format: functional, organism-based
Method in brief: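 Test agent infused over 30 min at three to five dose levels against a submaximal isoproterenol challenge (0.2 μg/kg iv). The percent blockade of the isoproterenol vasodepressor response was estimated at the dose level derived from the tachycardia inhibition estimate.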

[2] = target: T1, Adrenergic receptor beta (Homo sapiens); assay: In vivo beta adrenergic receptor blocking potency was determined by inhibition of tachycardia produced by isoproterenol (0.2 mg/kg iv) in cat preparation; format: functional, organism-based
Method in brief: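 Test agent infused over 30 min at three to five dose levels. Challenge was a submaximal isoproterenol dose (0.2 μg/kg iv). Mean log values were taken from two or three tests, with standard errors of the means.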

[3] = target: T1, Adrenergic receptor beta (Homo sapiens); assay: In vivo beta adrenergic receptor blocking potency was determined by inhibition of tachycardia produced by isoproterenol (0.2 µg/kg iv) in cat preparation; details: Felis catus; target entry is the homologue from another species
[4] = Felis catus; target entry is the homologue from another species; in the assay text read “0.2 µg/kg iv” for “0.2 mg/kg iv”
[5] = Felis catus; in the assay text read “0.2 µg/kg iv” for “0.2 mg/kg iv”; target entry is the homologue from another species

Structure (SMILES) | inhibition [1, 4] [%] | ED50 [2, 5] [mg/kg] | inhibition [1, 5] [%] | ED50 [2, 4] [mg/kg] | ED50 [3] [mg/kg]
CCCCCC(=O)NCCNCC(O)COc1ccccc1 (stereo unspecified) | 0 | 0.159 | – | – | –
O=C(Cc1ccc(Cl)cc1)NCCNCC(O)COc1ccccc1 (stereo unspecified) | 8 | 0.017 | – | – | –
O=C(COc1ccccc1)NCCNCC(O)COc1ccccc1 (stereo unspecified) | 0 | 0.038 | – | – | –
N#Cc1ccccc1OCC(O)CNCCNC(=O)Nc1ccccc1[N+](=O)[O-] (stereo unspecified) | – | 0.097 | 11 | – | –
CC(C)(CNC(=O)Cc1ccccc1)NCC(O)COc1ccccc1 (stereo unspecified) | 0 | 0.011 | – | – | –
CC(C)C(=O)NCCNCC(O)COc1ccccc1[N+](=O)[O-] (stereo unspecified) | 5 | – | – | 0.006 | –
CC(C)NC(=O)NCCNCC(O)COc1ccccc1 (stereo unspecified) | 0 | 0.099 | – | – | –
CC(CNC(=O)Cc1ccccc1)NCC(O)COc1ccccc1 (stereo unspecified) | 0 | 0.003 | – | – | –
NC(=O)NCCNCC(O)COc1ccccc1 (stereo unspecified) | – | 0.012 | 0 | – | –
O=C(NCCNCC(O)COc1ccccc1)c1ccc(O)c(O)c1 (stereo unspecified) | 0 | – | – | 0.014 | –
CC(CNC(=O)Cc1ccccc1Cl)NCC(O)COc1ccccc1[N+](=O)[O-] (stereo unspecified) | – | – | 34 | 0.007 | –
O=C(Cc1ccccc1)NCCNCC(O)COc1ccccc1 (stereo unspecified) | – | 0.029 | 0 | – | –
CCCCCC(=O)NCC(C)NCC(O)COc1ccccc1 (stereo unspecified) | – | 0.005 | 0 | – | –
CC(=O)NCCCCCCNCC(O)COc1ccccc1 (stereo unspecified) | 16 | – | – | 0.044 | –
O=C(NCCNCC(O)COc1ccccc1)c1ccccc1Cl (stereo unspecified) | – | 0.161 | 0 | – | –
Cc1c(N)cc(S(=O)(=O)NCCNCC(O)COc2ccccc2)cc1[N+](=O)[O-] (stereo unspecified) | – | – | 34 | – | 0.217
C=CCOc1ccccc1OCC(O)CNCCNC(=O)Nc1ccccc1 (stereo unspecified) | 24 | – | – | 0.037 | –
O=C(NCCNCC(O)COc1ccccc1Cl)Nc1ccccc1 (stereo unspecified) | – | – | 4 | 0.037 | –
O=C(NCCNCC(O)COc1ccccc1)C1CCCCC1 (stereo unspecified) | – | – | 0 | 0.02 | –
CN(C)c1ccccc1C(=O)NCCNCC(O)COc1ccccc1 (stereo unspecified) | – | – | 0 | 0.465 | –
CS(=O)(=O)NCCNCC(O)COc1ccccc1 (stereo unspecified) | – | 0.039 | 0 | – | –
CC(C)C(=O)NCCCNCC(O)COc1ccccc1 (stereo unspecified) | – | – | 0 | – | 0.21

Structure (SMILES) | inhibition [1, 4] [%] | ED50 [2, 5] [mg/kg] | inhibition [1, 5] [%] | ED50 [2, 4] [mg/kg] | ED50 [3] [mg/kg]
N#Cc1ccccc1OCC(O)CNCCNC(N)=O (stereo unspecified) | 21 | 0.06 | – | – | –
CC(=O)NCCNCC(O)COc1ccccc1 (stereo unspecified) | – | 0.015 | 7 | – | –
C=CCNC(=O)NCCNCC(O)COc1ccccc1 (stereo unspecified) | – | – | 5 | 0.024 | –
CCCCCCCCC(=O)NCCNCC(O)COc1ccccc1 (stereo unspecified) | 3 | 0.84 | – | – | –
CC(C)S(=O)(=O)NCCNCC(O)COc1ccccc1 (stereo unspecified) | 9 | 0.008 | – | – | –
CC(CNC(=O)C(C)C)NCC(O)COc1ccccc1 (stereo unspecified) | 37 | 0.005 | – | – | –
CC(CNC(=O)Cc1ccccc1)NCC(O)COc1ccccc1C#N (stereo unspecified) | – | 0.004 | 10 | – | –
CC(C)(C)C(=O)NCCNCC(O)COc1ccccc1[N+](=O)[O-] (stereo unspecified) | 25 | 0.011 | – | – | –
CCCCNC(=O)NCCNCC(O)COc1ccccc1 (stereo unspecified) | – | – | 8 | 0.022 | –
O=C(NCCNCC(O)COc1ccccc1)C1CC1 (stereo unspecified) | – | – | 0 | 0.022 | –
CC(C)(OC(=O)NCCNCC(O)COc1ccccc1)c1ccc(Cl)cc1 (stereo unspecified) | – | 0.078 | 25 | – | –
CC(C)C(=O)NCC(C)(C)NCC(O)COc1ccccc1 (stereo unspecified) | 0 | – | – | 0.003 | –
O=C(NCCNCC(O)COc1ccccc1)NC1CCCCC1 (stereo unspecified) | 6 | – | – | – | 0.282
CNC(=O)NCCNCC(O)COc1ccccc1C#N (stereo unspecified) | – | 0.044 | 18 | – | –
CCNC(=O)NCCNCC(O)COc1ccccc1 (stereo unspecified) | 0 | – | – | 0.024 | –
O=C(NCCNCC(O)COc1ccccc1)c1cc(O)ccc1O (stereo unspecified) | – | 0.616 | 0 | – | –
C=CCOc1ccccc1OCC(O)CNC(C)CNC(=O)Cc1ccccc1 (stereo unspecified) | 30 | – | – | 0.019 | –
O=C(NCCNCC(O)COc1ccccc1[N+](=O)[O-])Nc1ccccc1 (stereo unspecified) | – | 0.052 | 14 | – | –
COCC(=O)NCCNCC(O)COc1ccccc1 (stereo unspecified) | – | 0.016 | 0 | – | –
CC(C)NC(=O)NCCNCC(O)COc1ccccc1C#N (stereo unspecified) | 0 | – | – | 0.168 | –
CCCCNC(=O)NCCNCC(O)COc1ccccc1C#N (stereo unspecified) | – | 0.304 | 0 | – | –
